Converted amounts (≈) assume the structure as drawn. Where a SMILES comes first, the peptide text is derived from it.
Columns and labels:
[1] = system: Bacillus subtilis; experiment: Antimicrobial activity against Bacillus subtilis DSM 347 after 17 hrs; assay type: functional; conditions: DSM 347, 17 h
Outline: (§1)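 Mid-log cells (OD600 0.4 to 0.5, grown in LB at 37°C, 180 rpm) in LB at 1.6 x 10^6 cells/ml. Soluble peptides were tested in microtiter wells at 100 to 0.05 µM (twofold dilutions). Resin-bound peptides were tested in tubes at 0.5 to 80 mg/ml resin with horizontal shaking. Incubation 37°C, 180 rpm; A600 read at 17 h; triplicate. Resin MICs were converted to mM using peptide loading per mg resin.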

[2] = system: Escherichia coli; experiment: Antimicrobial activity against Escherichia coli DH5[alpha] after 17 hrs; assay type: functional; outline: as §1
[3] = system: Bacillus subtilis; experiment: Bactericidal activity against Bacillus subtilis DSM 347 after 24 hrs; assay type: functional; conditions: DSM 347, 24 h
Outline: (§2)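 MBC: after the 17 h LB broth dilution growth assay (1.6 x 10^6 cells/ml, 37°C, shaking), 200 µl from wells at or above the MIC was spread on LB agar. Plates were incubated 24 h at 37°C and colonies counted. MBC is the lowest concentration giving no colonies. Triplicate.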

[4] = system: Escherichia coli; experiment: Bactericidal activity against Escherichia coli DH5[alpha] after 24 hrs; assay type: functional; outline: as §2
[5] = Cytotoxicity against human RBC assessed as hemolytic activity after 30 mins by spectrophotometry; assay type: cell-based; conditions: erythrocyte, 0.5 h
Outline: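 Human RBCs were washed in 10 mM Tris, 150 mM NaCl, pH 7.4 and incubated at 2.5 x 10^8 cells/ml with peptide in 1 ml buffer for 30 min with gentle shaking. Samples were ice-cooled and centrifuged (2,000 x g, 4°C, 5 min); supernatant was diluted in 0.5% NH4OH and read at OD540. 0.5% NH4OH served as 100% lysis. EC25 was taken from dose-response curves.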

Row | Compound | MIC [1] [µM] | MIC [2] [µM] | MBC [3] [µM] | MBC [4] [µM] | EC25 [5] [µM]
1 | CC(C)C[C@H](NC(=O)[C@H](C)NC(=O)[C@H](CCCCN)NC(=O)[C@H](CC(C)C)NC(=O)[C@H](C)NC(=O)[C@H](CC(C)C)NC(=O)[C@H](CCCCN)NC(=O)[C@H](CC(C)C)NC(=O)[C@H](C)NC(=O)[C@H](CC(C)C)NC(=O)[C@@H](N)CCCCN)C(=O)N[C@@H](CCCCN)C(=O)N[C@@H](C)C(=O)N[C@@H](C)C(=O)N[C@@H](CC(C)C)C(=O)N[C@@H](CCCCN)C(=O)N[C@@H](CC(C)C)C(=O)N[C@@H](C)C(N)=O | 0.8 (≈ 1.5 µg/mL) | 1.6 (≈ 3 µg/mL) | 0.8 (≈ 1.5 µg/mL) | 1.6 (≈ 3 µg/mL) | 13.1
2 | CC(=O)N[C@@H](CCCCN)C(=O)N[C@@H](CC(C)C)C(=O)N[C@@H](C)C(=O)N[C@@H](CC(C)C)C(=O)N[C@@H](CCCCN)C(=O)N[C@@H](CC(C)C)C(=O)N[C@@H](C)C(=O)N[C@@H](CC(C)C)C(=O)N[C@@H](CCCCN)C(=O)N[C@@H](C)C(=O)N[C@@H](CC(C)C)C(=O)N[C@@H](CCCCN)C(=O)N[C@@H](C)C(=O)N[C@@H](C)C(=O)N[C@@H](CC(C)C)C(=O)N[C@@H](CCCCN)C(=O)N[C@@H](CC(C)C)C(=O)N[C@@H](C)C(N)=O | 0.8 (≈ 1.53 µg/mL) | 12.5 (≈ 24 µg/mL) | 0.8 (≈ 1.53 µg/mL) | 12.5 (≈ 24 µg/mL) | 9.1
3 | CC[C@H](C)[C@H](NC(=O)CNC(C)=O)C(=O)NCC(=O)N[C@@H](CCCCN)C(=O)N[C@@H](Cc1ccccc1)C(=O)N[C@H](C(=O)N[C@@H](Cc1cnc[nH]1)C(=O)N[C@@H](C)C(=O)N[C@H](C(=O)N[C@@H](CCCCN)C(=O)N[C@@H](CCCCN)C(=O)N[C@@H](Cc1c[nH]c2ccccc12)C(=O)NCC(=O)N[C@@H](CCCCN)C(=O)N[C@H](C(=O)N[C@@H](Cc1ccccc1)C(=O)N[C@H](C(=O)NCC(=O)N[C@@H](CCC(=O)O)C(=O)N[C@H](C(=O)N[C@@H](C)C(=O)N[C@@H](CCCCN)C(=O)N[C@@H](CO)C(N)=O)[C@@H](C)CC)[C@@H](C)CC)[C@@H](C)O)C(C)C)[C@@H](C)CC (Ac-GIGKFIHAVKKWGKTFIGEIAKS-NH2) | 1.6 (≈ 4.09 µg/mL) | 3.1 (≈ 7.93 µg/mL) | 1.6 (≈ 4.09 µg/mL) | 3.1 (≈ 7.93 µg/mL) | > 400
4 | CC[C@H](C)[C@H](NC(=O)CN)C(=O)NCC(=O)N[C@@H](CCCCN)C(=O)N[C@@H](Cc1ccccc1)C(=O)N[C@H](C(=O)N[C@@H](Cc1cnc[nH]1)C(=O)N[C@@H](C)C(=O)N[C@H](C(=O)N[C@@H](CCCCN)C(=O)N[C@@H](CCCCN)C(=O)N[C@@H](Cc1c[nH]c2ccccc12)C(=O)NCC(=O)N[C@@H](CCCCN)C(=O)N[C@H](C(=O)N[C@@H](Cc1ccccc1)C(=O)N[C@H](C(=O)NCC(=O)N[C@@H](CCC(=O)O)C(=O)N[C@H](C(=O)N[C@@H](C)C(=O)N[C@@H](CCCCN)C(=O)N[C@@H](CO)C(N)=O)[C@@H](C)CC)[C@@H](C)CC)[C@@H](C)O)C(C)C)[C@@H](C)CC (H-GIGKFIHAVKKWGKTFIGEIAKS-NH2) | 1.6 (≈ 4.02 µg/mL) | 0.8 (≈ 2.01 µg/mL) | 1.6 (≈ 4.02 µg/mL) | 0.8 (≈ 2.01 µg/mL) | 334

— ChEMBL document CHEMBL1629652, “Immobilization reduces the activity of surface-bound cationic antimicrobial peptides with no influence upon the activity spectrum” (Antimicrob Agents Chemother, 2009)
